In ChEMBL document CHEMBL1128519, “Semisynthetic chemical modification of the antifungal lipopeptide echinocandin B (ECB): structure-activity studies of the lipophilic and geometric parameters of polyarylated acyl analogs of ECB” (J Med Chem, 1995):
Values after ≈ are worked out from the molar mass of the structure shown. Numbered stars: 1 amine (or outer) side, 2 acyl side, 3 side chain; on linkers, the order of the positions; unused ones are H or OH. Bridge positions count the residues as written; N and C are the ends. Square brackets hold non-standard residues; d marks the D form. Peptide text beside a SMILES is read from it. * marks the point of attachment. Orn(4R-OH,5R-OH) = O=C([C@H](C[C@@H](O)[C@@H](O)N[*:3])N[*:1])[*:2]; hTyr(3S-OH,4S-OH) = N[C@H](C(=O)O)[C@H](O)[C@@H](O)c1ccc(O)cc1; Pro(3S-OH,4S-Me) = C[C@H]1CN[C@H](C(=O)O)[C@H]1O; X25 = CCCCCCCCCCCCC(Oc1ccc(-c2ccccc2)cc1)C(=O)*; X11 = CCC(CC)COc1ccc(-c2ccc(C(=O)*)cc2)cc1; X13 = O=C(CCCCCCCCCCOc1ccc(-c2ccccc2)cc1)*; X22 = O=C(c1ccc(-c2ccc(OCC3CCCC3)cc2)cc1)*; X24 = CCCCC(Oc1ccc(-c2ccccc2)cc1)C(=O)*; X10 = CCCCc1ccc(COc2ccc(C(=O)*)cc2)cc1; X26 = CCCCOc1ccc(Cc2ccc(C(=O)*)cc2)cc1; X28 = CCCCOc1ccc(Oc2ccc(C(=O)*)cc2)cc1; X23 = O=C(CCCCCOc1ccc(-c2ccccc2)cc1)*; X27 = CCCCCCCCCCOc1cc2ccccc2cc1C(=O)*; X12 = CCCCCCCCCCOCCOc1ccc(C(=O)*)cc1; X30 = CCCCCCOc1cc2ccccc2cc1C(=O)*; Hyp = O=C(O)[C@@H]1C[C@@H](O)CN1; X29 = CCCCCOCCOc1ccc(C(=O)*)cc1

Experiments:
[1] = target: Beta-1,3-glucan synthase (Candida albicans) (UniProt O13428); assay: In vitro inhibition of glucan synthase obtained from Candida albicans at a concentration of 10 ug/mL.
Outline: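 Purified, solubilized β-(1,3)-D-glucan synthase prepared from C. albicans. Percent inhibition measured at 10 µg/mL compound, single determination.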

Candida albicans [2] = assay: Antifungal activity against Candida albicans; assay type: functional
Outline: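 Broth microdilution, C. albicans A26 (ATCC 62342) grown on Sabouraud dextrose agar at 35 °C; inoculum 1 × 10^5 conidia/mL in antibiotic 3 broth. Compounds dissolved at 1.0 mg/mL in methanol, 2-fold serial dilutions from 80 µg/mL, duplicate. Read after 48 h at 35 °C. MIC = lowest concentration completely inhibiting visible growth.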

Candida albicans [3] = assay: In vivo antifungal activity administered intraperitoneally against Candida albicans infections in mice.; assay type: functional; conditions: ip
Outline: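 Male ICR mice (18-20 g), X-irradiated with 400 r 24 h before iv tail-vein infection with 2 × 10^6 C. albicans A26 cells in saline. Compounds suspended in β-cyclodextrin, given parenterally at 0, 4, 24 and 48 h post-infection. 10 mice per dose, top dose 10 mg/kg with 2-fold dilutions down to 0.039 mg/kg. 7-day survival; ED50 by Reed-Muench.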

Chain of Beta-1,3-glucan synthase (Candida albicans) (O13428 as listed by the source): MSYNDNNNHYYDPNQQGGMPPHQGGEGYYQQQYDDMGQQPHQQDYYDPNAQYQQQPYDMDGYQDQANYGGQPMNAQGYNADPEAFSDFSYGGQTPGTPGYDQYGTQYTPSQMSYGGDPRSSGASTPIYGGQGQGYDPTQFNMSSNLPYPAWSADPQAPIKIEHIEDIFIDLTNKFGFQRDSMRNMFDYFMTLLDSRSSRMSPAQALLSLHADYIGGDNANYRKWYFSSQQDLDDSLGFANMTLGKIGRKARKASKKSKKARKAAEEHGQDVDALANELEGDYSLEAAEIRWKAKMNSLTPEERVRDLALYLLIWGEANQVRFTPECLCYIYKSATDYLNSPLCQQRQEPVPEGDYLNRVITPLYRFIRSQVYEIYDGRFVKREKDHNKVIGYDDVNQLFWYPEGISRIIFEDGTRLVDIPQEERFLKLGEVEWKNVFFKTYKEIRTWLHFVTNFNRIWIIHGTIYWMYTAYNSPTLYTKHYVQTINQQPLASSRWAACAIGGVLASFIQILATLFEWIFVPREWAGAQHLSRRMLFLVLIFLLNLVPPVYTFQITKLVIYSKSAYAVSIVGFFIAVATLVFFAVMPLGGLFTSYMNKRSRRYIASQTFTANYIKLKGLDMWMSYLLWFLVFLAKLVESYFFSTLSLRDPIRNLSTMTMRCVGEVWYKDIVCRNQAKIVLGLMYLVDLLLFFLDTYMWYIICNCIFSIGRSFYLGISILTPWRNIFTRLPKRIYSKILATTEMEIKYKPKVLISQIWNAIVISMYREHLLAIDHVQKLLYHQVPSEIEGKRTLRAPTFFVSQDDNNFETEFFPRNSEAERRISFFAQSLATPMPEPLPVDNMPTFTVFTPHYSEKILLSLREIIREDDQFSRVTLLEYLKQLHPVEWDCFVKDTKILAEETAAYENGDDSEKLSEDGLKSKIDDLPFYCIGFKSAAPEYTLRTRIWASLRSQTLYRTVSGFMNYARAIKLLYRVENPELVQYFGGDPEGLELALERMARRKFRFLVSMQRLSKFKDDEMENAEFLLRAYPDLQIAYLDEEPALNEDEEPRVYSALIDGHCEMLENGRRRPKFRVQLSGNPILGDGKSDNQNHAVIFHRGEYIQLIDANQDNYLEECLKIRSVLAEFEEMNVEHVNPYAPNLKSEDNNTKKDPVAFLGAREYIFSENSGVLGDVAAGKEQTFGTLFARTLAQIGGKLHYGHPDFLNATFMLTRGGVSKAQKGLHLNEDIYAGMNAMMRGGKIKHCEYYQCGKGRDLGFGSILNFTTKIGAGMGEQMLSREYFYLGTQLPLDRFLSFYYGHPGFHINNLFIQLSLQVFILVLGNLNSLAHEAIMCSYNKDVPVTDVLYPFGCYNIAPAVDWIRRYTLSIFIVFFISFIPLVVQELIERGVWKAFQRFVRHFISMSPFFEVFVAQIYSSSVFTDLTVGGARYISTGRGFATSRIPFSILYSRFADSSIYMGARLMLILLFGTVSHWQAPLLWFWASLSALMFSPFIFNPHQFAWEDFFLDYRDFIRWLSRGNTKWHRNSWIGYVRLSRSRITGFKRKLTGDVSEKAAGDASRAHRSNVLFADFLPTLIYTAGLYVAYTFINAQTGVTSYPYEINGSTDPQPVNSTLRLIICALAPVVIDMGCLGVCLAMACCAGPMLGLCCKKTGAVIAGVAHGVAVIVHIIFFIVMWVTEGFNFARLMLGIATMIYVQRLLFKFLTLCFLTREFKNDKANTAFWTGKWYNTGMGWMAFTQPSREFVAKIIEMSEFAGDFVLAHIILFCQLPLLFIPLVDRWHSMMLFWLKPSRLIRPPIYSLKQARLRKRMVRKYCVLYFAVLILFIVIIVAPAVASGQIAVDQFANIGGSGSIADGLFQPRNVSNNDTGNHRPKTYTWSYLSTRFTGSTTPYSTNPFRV

SMILES	inhibition [1]	MIC (Candida albicans [2])	ED50 (Candida albicans [3])
CCCCc1ccc(COc2ccc(C(=O)N[C@H]3C[C@@H](O)[C@@H](O)NC(=O)[C@@H]4[C@@H](O)[C@@H](C)CN4C(=O)[C@H]([C@@H](C)O)NC(=O)[C@H]([C@H](O)[C@@H](O)c4ccc(O)cc4)NC(=O)[C@@H]4C[C@@H](O)CN4C(=O)[C@H]([C@@H](C)O)NC3=O)cc2)cc1 (X10-[Orn(4R-OH,5R-OH)]T[Hyp][hTyr(3S-OH,4S-OH)]T[Pro(3S-OH,4S-Me)]; lactam 1-C)	68.9%	0.156 µg/mL (≈ 0.147 µM)	6.7 mg/kg
CCC(CC)COc1ccc(-c2ccc(C(=O)N[C@H]3C[C@@H](O)[C@@H](O)NC(=O)[C@@H]4[C@@H](O)[C@@H](C)CN4C(=O)[C@H]([C@@H](C)O)NC(=O)[C@H]([C@H](O)[C@@H](O)c4ccc(O)cc4)NC(=O)[C@@H]4C[C@@H](O)CN4C(=O)[C@H]([C@@H](C)O)NC3=O)cc2)cc1 (X11-[Orn(4R-OH,5R-OH)]T[Hyp][hTyr(3S-OH,4S-OH)]T[Pro(3S-OH,4S-Me)]; lactam 1-C)		0.039 µg/mL (≈ 0.0362 µM)	4.6 mg/kg
CCCCCCCCCCOCCOc1ccc(C(=O)N[C@H]2C[C@@H](O)[C@@H](O)NC(=O)[C@@H]3[C@@H](O)[C@@H](C)CN3C(=O)[C@H]([C@@H](C)O)NC(=O)[C@H]([C@H](O)[C@@H](O)c3ccc(O)cc3)NC(=O)[C@@H]3C[C@@H](O)CN3C(=O)[C@H]([C@@H](C)O)NC2=O)cc1 (X12-[Orn(4R-OH,5R-OH)]T[Hyp][hTyr(3S-OH,4S-OH)]T[Pro(3S-OH,4S-Me)]; lactam 1-C)	71.4%	0.625 µg/mL (≈ 0.567 µM)	9.5 mg/kg
C[C@@H](O)[C@@H]1NC(=O)[C@H]([C@H](O)[C@@H](O)c2ccc(O)cc2)NC(=O)[C@@H]2C[C@@H](O)CN2C(=O)[C@H]([C@@H](C)O)NC(=O)[C@@H](NC(=O)CCCCCCCCCCOc2ccc(-c3ccccc3)cc2)C[C@@H](O)[C@@H](O)NC(=O)[C@@H]2[C@@H](O)[C@@H](C)CN2C1=O (X13-[Orn(4R-OH,5R-OH)]T[Hyp][hTyr(3S-OH,4S-OH)]T[Pro(3S-OH,4S-Me)]; lactam 1-C)	80.2%	0.02 µg/mL (≈ 0.0176 µM)	7.4 mg/kg
C[C@@H](O)[C@@H]1NC(=O)[C@H]([C@H](O)[C@@H](O)c2ccc(O)cc2)NC(=O)[C@@H]2C[C@@H](O)CN2C(=O)[C@H]([C@@H](C)O)NC(=O)[C@@H](NC(=O)c2ccc(-c3ccc(OCC4CCCC4)cc3)cc2)C[C@@H](O)[C@@H](O)NC(=O)[C@@H]2[C@@H](O)[C@@H](C)CN2C1=O (X22-[Orn(4R-OH,5R-OH)]T[Hyp][hTyr(3S-OH,4S-OH)]T[Pro(3S-OH,4S-Me)]; lactam 1-C)		0.039 µg/mL (≈ 0.0362 µM)	1.2 mg/kg
C[C@@H](O)[C@@H]1NC(=O)[C@H]([C@H](O)[C@@H](O)c2ccc(O)cc2)NC(=O)[C@@H]2C[C@@H](O)CN2C(=O)[C@H]([C@@H](C)O)NC(=O)[C@@H](NC(=O)CCCCCOc2ccc(-c3ccccc3)cc2)C[C@@H](O)[C@@H](O)NC(=O)[C@@H]2[C@@H](O)[C@@H](C)CN2C1=O (X23-[Orn(4R-OH,5R-OH)]T[Hyp][hTyr(3S-OH,4S-OH)]T[Pro(3S-OH,4S-Me)]; lactam 1-C)	69.1%	1.25 µg/mL (≈ 1.17 µM)	
CCCCC(Oc1ccc(-c2ccccc2)cc1)C(=O)N[C@H]1C[C@@H](O)[C@@H](O)NC(=O)[C@@H]2[C@@H](O)[C@@H](C)CN2C(=O)[C@H]([C@@H](C)O)NC(=O)[C@H]([C@H](O)[C@@H](O)c2ccc(O)cc2)NC(=O)[C@@H]2C[C@@H](O)CN2C(=O)[C@H]([C@@H](C)O)NC1=O (stereo partly drawn) (X24-[Orn(4R-OH,5R-OH)]T[Hyp][hTyr(3S-OH,4S-OH)]T[Pro(3S-OH,4S-Me)]; lactam 1-C)	55.1%	80 µg/mL (≈ 75.2 µM)	
CCCCCCCCCCCCC(Oc1ccc(-c2ccccc2)cc1)C(=O)N[C@H]1C[C@@H](O)[C@@H](O)NC(=O)[C@@H]2[C@@H](O)[C@@H](C)CN2C(=O)[C@H]([C@@H](C)O)NC(=O)[C@H]([C@H](O)[C@@H](O)c2ccc(O)cc2)NC(=O)[C@@H]2C[C@@H](O)CN2C(=O)[C@H]([C@@H](C)O)NC1=O (stereo partly drawn) (X25-[Orn(4R-OH,5R-OH)]T[Hyp][hTyr(3S-OH,4S-OH)]T[Pro(3S-OH,4S-Me)]; lactam 1-C)	83%	0.312 µg/mL (≈ 0.265 µM)	
CCCCOc1ccc(Cc2ccc(C(=O)N[C@H]3C[C@@H](O)[C@@H](O)NC(=O)[C@@H]4[C@@H](O)[C@@H](C)CN4C(=O)[C@H]([C@@H](C)O)NC(=O)[C@H]([C@H](O)[C@@H](O)c4ccc(O)cc4)NC(=O)[C@@H]4C[C@@H](O)CN4C(=O)[C@H]([C@@H](C)O)NC3=O)cc2)cc1 (X26-[Orn(4R-OH,5R-OH)]T[Hyp][hTyr(3S-OH,4S-OH)]T[Pro(3S-OH,4S-Me)]; lactam 1-C)	43.4%	> 20 µg/mL	
CCCCCCCCCCOc1cc2ccccc2cc1C(=O)N[C@H]1C[C@@H](O)[C@@H](O)NC(=O)[C@@H]2[C@@H](O)[C@@H](C)CN2C(=O)[C@H]([C@@H](C)O)NC(=O)[C@H]([C@H](O)[C@@H](O)c2ccc(O)cc2)NC(=O)[C@@H]2C[C@@H](O)CN2C(=O)[C@H]([C@@H](C)O)NC1=O (X27-[Orn(4R-OH,5R-OH)]T[Hyp][hTyr(3S-OH,4S-OH)]T[Pro(3S-OH,4S-Me)]; lactam 1-C)	40.6%	20 µg/mL (≈ 18 µM)	
CCCCOc1ccc(Oc2ccc(C(=O)N[C@H]3C[C@@H](O)[C@@H](O)NC(=O)[C@@H]4[C@@H](O)[C@@H](C)CN4C(=O)[C@H]([C@@H](C)O)NC(=O)[C@H]([C@H](O)[C@@H](O)c4ccc(O)cc4)NC(=O)[C@@H]4C[C@@H](O)CN4C(=O)[C@H]([C@@H](C)O)NC3=O)cc2)cc1 (X28-[Orn(4R-OH,5R-OH)]T[Hyp][hTyr(3S-OH,4S-OH)]T[Pro(3S-OH,4S-Me)]; lactam 1-C)	66.7%	> 20 µg/mL	
CCCCCOCCOc1ccc(C(=O)N[C@H]2C[C@@H](O)[C@@H](O)NC(=O)[C@@H]3[C@@H](O)[C@@H](C)CN3C(=O)[C@H]([C@@H](C)O)NC(=O)[C@H]([C@H](O)[C@@H](O)c3ccc(O)cc3)NC(=O)[C@@H]3C[C@@H](O)CN3C(=O)[C@H]([C@@H](C)O)NC2=O)cc1 (X29-[Orn(4R-OH,5R-OH)]T[Hyp][hTyr(3S-OH,4S-OH)]T[Pro(3S-OH,4S-Me)]; lactam 1-C)	17.1%	> 20 µg/mL	
CCCCCCOc1cc2ccccc2cc1C(=O)N[C@H]1C[C@@H](O)[C@@H](O)NC(=O)[C@@H]2[C@@H](O)[C@@H](C)CN2C(=O)[C@H]([C@@H](C)O)NC(=O)[C@H]([C@H](O)[C@@H](O)c2ccc(O)cc2)NC(=O)[C@@H]2C[C@@H](O)CN2C(=O)[C@H]([C@@H](C)O)NC1=O (X30-[Orn(4R-OH,5R-OH)]T[Hyp][hTyr(3S-OH,4S-OH)]T[Pro(3S-OH,4S-Me)]; lactam 1-C)	19.4%	20 µg/mL (≈ 19 µM)	
